From ChEMBL document CHEMBL1125388, “New modified heterocyclic phenylalanine derivatives. Incorporation into potent inhibitors of human renin” (J Med Chem, 1992) come the findings set out here.

Molecules are shown by their SMILES. Values joined by “and” are separate entries in the source; they are usually repeats but may differ in a detail not shown here. Equal values may be shown once.

The target of the first test is T1, Renin (Homo sapiens, UniProt P00797).
T1 sequence (P00797 whole entry): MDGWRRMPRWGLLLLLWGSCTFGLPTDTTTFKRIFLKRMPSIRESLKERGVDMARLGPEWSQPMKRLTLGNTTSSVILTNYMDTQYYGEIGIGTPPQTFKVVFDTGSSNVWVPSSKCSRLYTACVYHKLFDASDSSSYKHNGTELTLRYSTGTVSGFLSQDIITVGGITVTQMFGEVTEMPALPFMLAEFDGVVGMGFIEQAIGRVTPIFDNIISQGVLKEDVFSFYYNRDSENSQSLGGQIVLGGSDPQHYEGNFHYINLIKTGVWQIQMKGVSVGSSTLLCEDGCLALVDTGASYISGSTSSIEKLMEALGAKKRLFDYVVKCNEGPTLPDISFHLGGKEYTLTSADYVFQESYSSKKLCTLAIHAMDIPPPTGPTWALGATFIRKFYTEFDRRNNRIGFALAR
The test can be described thus: Inhibition of human recombinant renin. The procedure, abridged: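 Recombinant human renin (0.05 GU/mL, set to generate 30-40 ng A1/mL per h) incubated with 20 μM human renin substrate stock, pH 5.7 phosphate buffer with BSA, EDTA and PMSF, 1% DMSO final, 37 °C for 1 h; 4 °C blank tubes. RIA (3 h room temperature, γ counting) against standard curve; IC50 reported.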
Regarding `CCCC[C@H](NC(=O)[C@H](Cc1ccccc1)N1Cc2ccccc2C1=O)C(=O)N[C@@H](CC1CCCCC1)C(O)C(=O)OC(C)C` (stereo not given in full), the IC50 came to 16 nM.
Regarding `CC(C)CC(NC(=O)[C@H](Cc1ccccc1)N1Cc2nccn2C1=O)C(=O)N[C@@H](CC1CCCCC1)C(O)C(=O)OC(C)C` (stereo not given in full), the IC50 is 100 nM.
On to `COC(=O)C(O)[C@H](CC1CCCCC1)NC(=O)C(CC(C)C)NC(=O)[C@H](Cc1ccccc1)N1C(=O)c2cccc3cccc(c23)C1=O` (stereo not given in full), for which the IC50 amounted to 391 nM.
Same read-out and setting: next, `CC(C)CC(NC(=O)[C@H](Cc1ccccc1)N1CCCC1=O)C(=O)N[C@@H](CC1CCCCC1)C(O)C(=O)OC(C)C` (stereo not given in full): 157 nM; `CC(C)CC(NC(=O)[C@H](Cc1ccccc1)N1CC2CCCN2C1=O)C(=O)N[C@@H](CC1CCCCC1)C(O)C(=O)OC(C)C` (stereo not given in full): 141 nM.
On the same count and under the same terms, next, `COC(=O)C(O)[C@H](CC1CCCCC1)NC(=O)C(CC(C)C)NC(=O)[C@H](Cc1ccccc1)NC(=O)OC(C)(C)C` (stereo not given in full): 8 nM and 24 nM; `COC(=O)C(O)[C@H](CC1CCCCC1)NC(=O)C(CC(C)C)NC(=O)[C@H](Cc1ccccc1)N1Cc2ccccc2C1=O` (stereo not given in full): 23 nM; `CC(C)CC(NC(=O)[C@H](Cc1ccccc1)N1Cc2ccccc2C1=O)C(=O)N[C@@H](CC1CCCCC1)C(O)C(=O)OC(C)C` (stereo not given in full): 36 nM.
Consider `COC(=O)C(O)[C@H](CC1CCCCC1)NC(=O)C(Cc1cnc[nH]1)NC(=O)[C@H](Cc1ccccc1)N1Cc2ccccc2C1=O` (stereo not given in full), for which the IC50 came out at 186 nM.
The same measure, in the same setting: under `CCC[C@H](NC(=O)[C@H](Cc1ccccc1)N1Cc2ccccc2C1=O)C(=O)N[C@@H](CC1CCCCC1)C(O)C(=O)OC(C)C` (stereo not given in full) stands 8.9 nM.
Same read-out and setting: under `CC(C)CC(NC(=O)[C@H](Cc1ccccc1)N1Cc2cccc3cccc(c23)C1=O)C(=O)N[C@@H](CC1CCCCC1)C(O)C(=O)OC(C)C` (stereo not given in full) stands 80 nM; under `COC(=O)C(O)[C@H](CC1CCCCC1)NC(=O)C(CC(C)C)NC(=O)[C@H](Cc1ccccc1)N1Cc2ncccc2C1=O` (stereo not given in full), 207 nM.

The target in the next test is T2, Renin (Homo sapiens) (UniProt P00797).
T2 sequence (whole entry): T1 sequence (P00797 whole entry)
Briefly: Inhibition of human recombinant renin at 1 uM.
Consider `COC(=O)C(O)[C@H](CC1CCCCC1)NC(=O)C(CC(C)C)NC(=O)[C@H](Cc1ccccc1)N1C(=O)OC(C)(C)C1C` (stereo not given in full), for which the inhibition was found to be 76%.
Still for that read-out and setting: next, `COC(=O)C(O)[C@H](CC1CCCCC1)NC(=O)C(CC(C)C)NC(=O)[C@H](Cc1ccccc1)N1CC(C)(C)OC1=O` (stereo not given in full): 86.4%; `COC(=O)C(O)[C@H](CC1CCCCC1)NC(=O)C(CC(C)C)NC(=O)[C@H](Cc1ccccc1)N1C(=O)c2ccccc2C1=O` (stereo not given in full): 45%.

As a reminder, the IC50 is the concentration that inhibits the measured activity by half. As a reminder, the inhibition is how much of the control response was suppressed.
